According to ChEMBL document CHEMBL1144667 (2008):
Activity calls are given as the source filed them. Residues, ends and D or L forms follow the SMILES beside them.

What was measured:
[1] = biological target: Neurotensin receptor type 1 (Rattus norvegicus) (UniProt P20789); test: Binding affinity at rat NTS1 receptor
[2] = test system: Mus musculus; test: Decrease in body temperature in Swiss albino mouse at 100 ng, icv after 30 mins; assay type: functional, organism-based
Outline: (§1)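 icv doses 30 ng–3 µg (10 µL/mouse) in male Swiss albino CD1 mice; body temperature followed over 240 min. Mean body temperature over 4 h = AUC of time–response curve per mouse ÷ 240 min; ED35 = dose giving 35 °C mean over 4 h. 8 mice/group, mean ± SEM vs saline.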

[3] = test system: Mus musculus; test: Decrease in body temperature in Swiss albino mouse at 10 mg/kg, sc; assay type: functional, organism-based; parameters: dose 10 mg/kg; conditions: TDE = time-dependent effect
Outline: (§2)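 Male Swiss albino CD1 mice injected s.c. (10 mL/kg); body temperature followed over time to beyond 3 h; 8–10 mice/group, mean ± SEM vs saline; two-way repeated-measures ANOVA.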

[4] = test system: Mus musculus; test: Decrease in body temperature in Swiss albino mouse at 3 ug, icv after 90 mins; assay type: functional, organism-based; outline: as §1
[5] = test system: Mus musculus; test: Analgesic activity in iv dosed Swiss Albino mouse assessed as inhibition of acetic acid-induced writhing responses; assay type: functional, organism-based
Outline: (§3)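 Male Swiss albino CD1 mice (20–22 g); i.v. dosing 10 mL/kg, 15 min before i.p. 0.5% acetic acid; mice placed singly in large beakers, stretches counted over 5 min starting 5 min after acid. Dose–response plus time course at 0.3 mg/kg; 8–18 mice/group, mean ± SEM vs saline.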

[6] = test system: Mus musculus; test: Decrease in body temperature in sc dosed Swiss albino mouse; assay type: functional, organism-based; outline: as §2
[7] = test system: Mus musculus; test: Decrease in body temperature in iv dosed Swiss albino mouse; assay type: functional, organism-based
Outline: (§4)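 Body temperature tracked over time after i.v. injection (10 mL/kg) in male Swiss albino CD1 mice (20–22 g); 6–8 mice/group, mean ± SEM vs saline; two-way repeated-measures ANOVA.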

[8] = test system: Mus musculus; test: Decrease in body temperature in Swiss albino mouse at 3 mg/kg, iv; assay type: functional, organism-based; parameters: dose 3 mg/kg; conditions: TDE = time-dependent effect; outline: as §4
[9] = test system: Mus musculus; test: Antinociceptive effect in icv dosed Swiss albino mouse assessed as reduction in acetic acid-induced writhing responses at 1 mg/kg, sc to 10 mg/kg, sc; assay type: functional, organism-based; conditions: in the assay text read “Swiss albino mouse” for “icv dosed Swiss albino mouse”
Outline: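 Writhing in male Swiss albino CD1 mice: s.c. dosing 1–10 mg/kg (10 mL/kg) 15 min before i.p. 0.5% acetic acid; stretches counted over 5 min starting 5 min after acid. 6–8 mice/group, mean ± SEM vs saline.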

[10] = test system: Mus musculus; test: Decrease in body temperature in Swiss albino mouse at 3 ug, icv after 4 hrs relative to control; assay type: functional, organism-based; outline: as §1
[11] = test system: Mus musculus; test: Antinociceptive effect in Swiss albino mouse assessed as reduction in jump latency between 300 ng to 3 ug, icv by hot plate test; assay type: functional, organism-based
Outline: (§5)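 Hot plate at 55 ± 0.5 °C, male Swiss albino CD1 mice confined by plastic cylinder, tested 20 min after icv injection (10 µL/mouse; Haley–McCormick method); paw licking and jump latencies recorded, 240 s cutoff, each mouse tested once. Levocabastine 1350 pmol icv alone or co-given with 300 ng agonist. 6–9 mice/group, mean ± SEM vs saline.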

[12] = test system: Mus musculus; test: Decrease in body temperature in Swiss albino mouse at 1 mg/kg, iv; assay type: functional, organism-based; parameters: dose 1 mg/kg; conditions: TDE = time-dependent effect; outline: as §4
[13] = test system: Mus musculus; test: Antinociceptive effect in Swiss albino mouse assessed as reduction in acetic acid-induced writhing responses at 30 mg/kg, po
[14] = test system: Mus musculus; test: Analgesic activity in Swiss Albino mouse assessed as inhibition of acetic acid-induced writhing responses at 0.3 mg/kg, iv; assay type: functional, organism-based; parameters: dose 0.3 mg/kg; outline: as §3
[15] = test system: Mus musculus; test: Antinociceptive effect in Swiss albino mouse assessed as reduction in jump latency at 1350 pmol, icv after 20 mins by hot plate test; assay type: functional, organism-based; conditions: in the assay text read “300 ng” for “1350 pmol”; outline: as §5
[16] = test system: Mus musculus; test: Decrease in body temperature in icv dosed Swiss albino mouse after 4 hrs; assay type: functional; outline: as §1
[17] = test system: Mus musculus; test: Antinociceptive effect in Swiss albino mouse assessed as reduction in jump latency at 300 ng, icv after 20 mins by hot plate test; assay type: functional, organism-based; outline: as §5
[18] = test system: Mus musculus; test: Antinociceptive effect in Swiss albino mouse assessed as reduction in paw licking latency between 300 ng to 3 ug, icv by hot plate test; assay type: functional, organism-based; outline: as §5
[19] = test system: Mus musculus; test: Decrease in body temperature in Swiss albino mouse at 1 mg/kg, sc; assay type: functional, organism-based; parameters: dose 1 mg/kg; conditions: TDE = time-dependent effect; outline: as §2

Neurotensin receptor type 1 (Rattus norvegicus), sequence (P20789 whole entry): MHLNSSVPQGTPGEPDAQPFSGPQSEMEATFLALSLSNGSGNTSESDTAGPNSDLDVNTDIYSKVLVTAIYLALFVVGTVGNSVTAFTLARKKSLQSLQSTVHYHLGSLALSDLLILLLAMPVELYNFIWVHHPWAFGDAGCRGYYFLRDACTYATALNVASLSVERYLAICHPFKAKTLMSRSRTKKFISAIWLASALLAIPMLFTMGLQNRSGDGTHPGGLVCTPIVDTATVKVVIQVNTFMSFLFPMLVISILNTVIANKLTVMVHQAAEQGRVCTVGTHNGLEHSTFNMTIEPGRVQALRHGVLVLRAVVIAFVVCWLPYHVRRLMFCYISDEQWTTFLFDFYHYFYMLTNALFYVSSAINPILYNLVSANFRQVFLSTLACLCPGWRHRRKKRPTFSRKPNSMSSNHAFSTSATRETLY

Activity [1] | SMILES | Activity [2] | Activity [3] | Activity [4] | Activity [5] | Activity [6] | Activity [7] | Activity [8] | Activity [9] | Activity [10] | Activity [11] | Activity [12] | Activity [13] | Activity [14] | Activity [15] | ED35 [16] | Activity [17] | Activity [18] | Activity [19]
0.16 nmol | CCC(C)[C@H](NC(=O)[C@H](Cc1ccc(O)cc1)NC(=O)[C@@H]1CCCN1C(=O)[C@H](CCCNC(=N)N)NC(=O)[C@@H](N)CCCNC(=N)N)C(=O)N[C@@H](CC(C)C)C(=O)O (single isomer, unassigned) | – | – | – | – | – | – | – | – | – | – | – | – | – | – | – | – | – | –
– | CC[C@H](C)[C@@H]1NC(=O)[C@H](Cc2ccc(O)cc2)NC(=O)[C@@H]2CCCN2C(=O)[C@H](CCCCN)NC(=O)[C@H](CCCCN)NC(=O)[C@H](CC(C)C)NC(=O)[C@H]([C@@H](C)CC)NC(=O)[C@H](Cc2ccc(O)cc2)NC(=O)[C@@H]2CCCN2C(=O)[C@H](CCCCN)NC(=O)[C@H](CCCCN)NC(=O)[C@H](CC(C)C)NC1=O (cyclo(ILKKPYILKKPY)) | Active | tde | Active | Dose-dependent effect | Dose-dependent effect | Dose-dependent effect | tde | Dose-dependent effect | Active | Dose-dependent effect | tde | Active | Active | Active | 300 ng | Active | Dose-dependent effect | tde
